According to the M2OR odorant receptor database:

Legend:
Settings in all cases: stereoisomer not certain
OR4CD V133I = test system: OR4CD V133I
In short: (§1)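 Values were gathered from published papers (main text and supplementary material), with extra details requested from the original authors when needed, and checked for typos and inconsistencies. Each receptor–molecule pair is called responsive (active) if the original authors judged the measured signal statistically different from baseline, and non-responsive (inactive) otherwise. Assay methods varied by source, often transient mammalian cell-line luciferase assays. Recorded details include cell line, G-protein, co-transfected protein and tags.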

OR4CF = test system: OR4CF
Chain of OR4CF (as listed by the source): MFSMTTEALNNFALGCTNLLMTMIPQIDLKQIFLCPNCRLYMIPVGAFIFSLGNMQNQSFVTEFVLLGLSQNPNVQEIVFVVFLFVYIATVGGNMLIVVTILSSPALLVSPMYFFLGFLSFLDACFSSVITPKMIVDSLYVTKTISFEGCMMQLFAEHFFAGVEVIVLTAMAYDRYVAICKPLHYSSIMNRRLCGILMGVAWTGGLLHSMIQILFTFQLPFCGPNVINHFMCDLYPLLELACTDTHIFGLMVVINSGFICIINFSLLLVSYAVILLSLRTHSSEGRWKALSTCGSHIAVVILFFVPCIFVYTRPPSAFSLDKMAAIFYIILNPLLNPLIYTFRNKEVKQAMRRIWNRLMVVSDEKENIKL
In short: as §1

OR4CG T76A = test system: OR4CG T76A
Chain of OR4CG T76A (as listed by the source, stated change not applied): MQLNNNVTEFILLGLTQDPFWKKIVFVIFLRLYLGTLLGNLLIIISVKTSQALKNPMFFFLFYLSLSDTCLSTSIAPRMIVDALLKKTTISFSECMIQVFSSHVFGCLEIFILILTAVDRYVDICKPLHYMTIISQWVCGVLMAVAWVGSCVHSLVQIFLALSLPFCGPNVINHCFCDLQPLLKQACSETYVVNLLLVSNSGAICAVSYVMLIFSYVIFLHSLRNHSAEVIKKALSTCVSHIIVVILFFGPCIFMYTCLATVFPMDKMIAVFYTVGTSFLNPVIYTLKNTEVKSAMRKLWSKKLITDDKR
In short: as §1

OR4D1 (Homo sapiens) = OR4D1 (Homo sapiens) (UniProt Q15615)
Chain of OR4D1 (Homo sapiens) (Q15615 whole entry): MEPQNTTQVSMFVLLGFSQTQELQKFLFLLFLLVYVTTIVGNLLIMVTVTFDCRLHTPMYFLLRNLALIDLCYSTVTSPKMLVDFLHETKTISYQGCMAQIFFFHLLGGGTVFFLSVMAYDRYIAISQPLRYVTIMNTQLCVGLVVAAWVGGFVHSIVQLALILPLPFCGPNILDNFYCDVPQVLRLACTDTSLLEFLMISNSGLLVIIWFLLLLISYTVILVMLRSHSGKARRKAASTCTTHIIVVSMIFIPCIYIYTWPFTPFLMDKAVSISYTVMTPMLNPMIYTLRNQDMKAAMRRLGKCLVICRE
In short: as §1

OR4D10 (Homo sapiens) = OR4D10 (Homo sapiens) (UniProt Q8NGI6)
Chain of OR4D10 (Homo sapiens) (Q8NGI6 whole entry): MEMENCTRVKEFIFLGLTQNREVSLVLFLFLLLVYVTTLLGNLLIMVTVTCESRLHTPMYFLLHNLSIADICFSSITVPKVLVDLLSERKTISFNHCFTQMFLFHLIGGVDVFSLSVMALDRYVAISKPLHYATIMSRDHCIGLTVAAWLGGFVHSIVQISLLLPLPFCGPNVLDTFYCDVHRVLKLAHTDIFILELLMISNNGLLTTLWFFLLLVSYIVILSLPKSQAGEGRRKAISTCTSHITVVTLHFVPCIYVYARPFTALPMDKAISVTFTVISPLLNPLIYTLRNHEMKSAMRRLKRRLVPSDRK
In short: as §1

OR4D11 (Homo sapiens) = OR4D11 (Homo sapiens) (UniProt Q8NGI4)
Chain of OR4D11 (Homo sapiens) (Q8NGI4 whole entry): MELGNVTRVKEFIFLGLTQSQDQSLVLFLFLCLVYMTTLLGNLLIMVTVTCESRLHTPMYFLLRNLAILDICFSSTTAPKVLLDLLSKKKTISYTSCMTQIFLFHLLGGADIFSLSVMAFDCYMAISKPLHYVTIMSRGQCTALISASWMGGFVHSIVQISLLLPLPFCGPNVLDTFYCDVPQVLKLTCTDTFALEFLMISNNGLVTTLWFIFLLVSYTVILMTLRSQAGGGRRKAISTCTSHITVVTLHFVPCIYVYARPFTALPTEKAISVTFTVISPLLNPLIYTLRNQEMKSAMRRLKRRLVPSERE
In short: as §1

OR4D1 = test system: OR4D1
Chain of OR4D1 (as listed by the source): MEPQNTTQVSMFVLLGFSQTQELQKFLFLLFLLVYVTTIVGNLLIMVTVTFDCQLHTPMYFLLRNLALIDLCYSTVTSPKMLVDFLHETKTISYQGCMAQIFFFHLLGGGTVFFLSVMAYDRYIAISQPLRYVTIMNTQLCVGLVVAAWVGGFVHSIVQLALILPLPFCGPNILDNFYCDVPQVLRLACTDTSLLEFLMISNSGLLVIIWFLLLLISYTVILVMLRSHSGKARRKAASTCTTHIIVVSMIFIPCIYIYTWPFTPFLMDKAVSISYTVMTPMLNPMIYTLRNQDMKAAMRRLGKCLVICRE
In short: as §1

OR4D2 (Homo sapiens) = OR4D2 (Homo sapiens) (UniProt P58180)
Chain of OR4D2 (Homo sapiens) (P58180 whole entry): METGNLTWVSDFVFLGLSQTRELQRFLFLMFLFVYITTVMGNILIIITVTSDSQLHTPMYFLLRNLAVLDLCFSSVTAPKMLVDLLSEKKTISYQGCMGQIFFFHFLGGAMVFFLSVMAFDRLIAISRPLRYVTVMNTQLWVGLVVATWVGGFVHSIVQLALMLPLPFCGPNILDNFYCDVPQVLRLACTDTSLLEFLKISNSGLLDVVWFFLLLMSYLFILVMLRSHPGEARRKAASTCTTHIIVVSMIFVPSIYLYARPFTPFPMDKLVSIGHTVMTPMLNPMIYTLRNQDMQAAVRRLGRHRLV
In short: as §1

OR4D2 = test system: OR4D2
Chain of OR4D2 (as listed by the source): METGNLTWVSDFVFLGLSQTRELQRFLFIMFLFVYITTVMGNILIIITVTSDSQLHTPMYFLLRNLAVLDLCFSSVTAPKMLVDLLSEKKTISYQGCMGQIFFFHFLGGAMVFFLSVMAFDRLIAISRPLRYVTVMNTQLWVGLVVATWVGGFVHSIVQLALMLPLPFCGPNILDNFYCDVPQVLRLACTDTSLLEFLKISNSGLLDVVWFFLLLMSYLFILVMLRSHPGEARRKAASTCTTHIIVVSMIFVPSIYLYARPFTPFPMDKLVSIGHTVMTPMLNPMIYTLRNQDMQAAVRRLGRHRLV
In short: as §1

OR4D5 (Homo sapiens) = OR4D5 (Homo sapiens) (UniProt Q8NGN0)
Chain of OR4D5 (Homo sapiens) (Q8NGN0 whole entry): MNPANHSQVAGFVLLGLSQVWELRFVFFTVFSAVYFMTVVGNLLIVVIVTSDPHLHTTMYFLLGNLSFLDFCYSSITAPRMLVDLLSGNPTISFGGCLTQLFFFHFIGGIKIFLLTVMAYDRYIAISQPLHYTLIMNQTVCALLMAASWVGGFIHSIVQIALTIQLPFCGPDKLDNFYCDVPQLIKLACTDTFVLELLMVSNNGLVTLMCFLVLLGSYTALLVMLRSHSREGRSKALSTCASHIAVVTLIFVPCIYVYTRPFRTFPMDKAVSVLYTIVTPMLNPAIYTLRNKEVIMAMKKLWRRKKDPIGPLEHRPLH
In short: as §1

Measured: odorant receptor agonist call

Chain of OR4CD V133I (as listed by the source, stated change not applied): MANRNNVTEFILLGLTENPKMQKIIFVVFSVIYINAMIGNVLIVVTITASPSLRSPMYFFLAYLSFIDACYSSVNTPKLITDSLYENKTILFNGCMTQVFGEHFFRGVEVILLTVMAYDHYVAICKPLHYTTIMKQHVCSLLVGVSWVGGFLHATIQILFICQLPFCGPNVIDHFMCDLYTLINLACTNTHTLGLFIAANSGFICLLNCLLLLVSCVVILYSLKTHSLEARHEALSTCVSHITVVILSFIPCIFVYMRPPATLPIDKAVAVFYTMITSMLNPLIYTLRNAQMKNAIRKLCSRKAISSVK

C=CCOC(=O)Cc1ccccc1
inactive: all assays above

Cc1c([N+](=O)[O-])c(C)c([N+](=O)[O-])c(C(C)(C)C)c1[N+](=O)[O-]
inactive: OR4D1 (Homo sapiens) | OR4D10 (Homo sapiens) | OR4D11 (Homo sapiens) | OR4D2 (Homo sapiens) | OR4D5 (Homo sapiens)
